Results on 14 compounds are retold here after ChEMBL document CHEMBL3259575, “Evaluation of a large library of (thiazol-2-yl)hydrazones and analogues as histone acetyltransferase inhibitors: enzyme and cellular studies” (2014).

The source made the active and inactive calls. No cut-off for these calls is given here.

Assay [1] deals with Histone acetyltransferase KAT2B (Homo sapiens) (UniProt Q92831). Put plainly: Inhibition of recombinant human PCAF catalytic domain (492 to 658 aa) using histone H3 at 100 uM after 1 hr by radiochemical assay in presence of [acetyl-3H]-acetyl coenzyme A.
The target in assay [2] is Histone acetyltransferase p300 (Homo sapiens) (UniProt Q09472). Put plainly: Inhibition of recombinant human p300 catalytic domain (1284 to 1673 aa) using histone H3 at 200 uM after 1 hr by radiochemical assay in presence of [acetyl-3H]-acetyl coenzyme A.
Assay [3] relates to U-937. Put plainly: Induction of apoptosis in human U937 cells at 100 uM after 30 hrs by FACS analysis relative to control. Format: functional. An outline of the steps: (§1)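 Cells cultured at 37 °C, 5% CO2 in RPMI-1640 plus 10% heat-inactivated FBS and antibiotics; treated 30 h; apoptosis read by FACS as the pre-G1 population, compared with untreated control.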
The target of assay [4] is Histone acetyltransferase p300 (Homo sapiens) (UniProt Q09472). Put plainly: Inhibition of recombinant human p300 catalytic domain (1284 to 1673 aa) using histone H3 at 400 uM after 1 hr by radiochemical assay in presence of [acetyl-3H]-acetyl coenzyme A.
For assay [5], the system named is U-937. Put plainly: Induction of human U937 cell differentiation assessed as CD11c expression at 100 uM after 30 hrs by propidium iodide-based flow cytometry relative to control. Format: functional. An outline of the steps: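 U937 cells treated 30 h, then stained 1 h at 4 °C in dark with PE-conjugated anti-CD11c (mouse IgG1-PE isotype for controls), washed, resuspended in PBS with propidium iodide; flow cytometry, CD11c-positive percentage after subtracting PI-positive dead cells, versus control.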

For assay [6], the system named is HCT-116. Put plainly: Induction of apoptosis in human HCT116 cells at 100 uM after 30 hrs by FACS analysis relative to control. Format: functional. An outline of the steps: as §1
Assay [7] deals with U-937. Put plainly: Induction of apoptosis in human U937 cells at 100 uM after 30 hrs by FACS analysis relative to control relative to CPTH6. It counts as functional.
For assay [8], the system named is U-937. Put plainly: Induction of apoptosis in human U937 cells at 100 uM after 30 hrs by FACS analysis relative to control in presence of CPTH6. It counts as functional, cell-based.
The target in assay [9] is Histone acetyltransferase p300 (Homo sapiens) (UniProt Q09472). Put plainly: Inhibition of recombinant human p300 catalytic domain (1284 to 1673 aa) using histone H3 at 100 uM after 1 hr by radiochemical assay in presence of [acetyl-3H]-acetyl coenzyme A.
Assay [10] deals with U-937. Put plainly: Cell cycle arrest in human U937 cells assessed as reduction in cells at S phase at 100 uM after 30 hrs by propidium iodide-based flow cytometry relative to control. Format: functional. An outline of the steps: (§2)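 Cells kept at 37 °C, 5% CO2 in RPMI-1640 with 10% heat-inactivated FBS, penicillin, streptomycin, L-glutamine, amphotericin B; plated at 2 × 10^5 cells/mL, exposed 30 h, then suspended in PBS with 0.1% sodium citrate, 0.1% NP40 and propidium iodide; 30 min room temperature in dark; flow cytometry, cell-cycle phase distribution versus untreated control.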

For assay [11], the system named is U-937. Put plainly: Cell cycle arrest at G1 phase in human U937 cells at 100 uM after 30 hrs by propidium iodide-based flow cytometry relative to control. Format: functional. An outline of the steps: as §2
The test system of assay [12] is HCT-116. Put plainly: Cell cycle arrest at G1 phase in human HCT116 cells at 100 uM after 30 hrs by propidium iodide-based flow cytometry relative to control. Format: functional. An outline of the steps: as §2

Histone acetyltransferase KAT2B (Homo sapiens), sequence (Q92831 whole entry, looked up, the tested form may be a part): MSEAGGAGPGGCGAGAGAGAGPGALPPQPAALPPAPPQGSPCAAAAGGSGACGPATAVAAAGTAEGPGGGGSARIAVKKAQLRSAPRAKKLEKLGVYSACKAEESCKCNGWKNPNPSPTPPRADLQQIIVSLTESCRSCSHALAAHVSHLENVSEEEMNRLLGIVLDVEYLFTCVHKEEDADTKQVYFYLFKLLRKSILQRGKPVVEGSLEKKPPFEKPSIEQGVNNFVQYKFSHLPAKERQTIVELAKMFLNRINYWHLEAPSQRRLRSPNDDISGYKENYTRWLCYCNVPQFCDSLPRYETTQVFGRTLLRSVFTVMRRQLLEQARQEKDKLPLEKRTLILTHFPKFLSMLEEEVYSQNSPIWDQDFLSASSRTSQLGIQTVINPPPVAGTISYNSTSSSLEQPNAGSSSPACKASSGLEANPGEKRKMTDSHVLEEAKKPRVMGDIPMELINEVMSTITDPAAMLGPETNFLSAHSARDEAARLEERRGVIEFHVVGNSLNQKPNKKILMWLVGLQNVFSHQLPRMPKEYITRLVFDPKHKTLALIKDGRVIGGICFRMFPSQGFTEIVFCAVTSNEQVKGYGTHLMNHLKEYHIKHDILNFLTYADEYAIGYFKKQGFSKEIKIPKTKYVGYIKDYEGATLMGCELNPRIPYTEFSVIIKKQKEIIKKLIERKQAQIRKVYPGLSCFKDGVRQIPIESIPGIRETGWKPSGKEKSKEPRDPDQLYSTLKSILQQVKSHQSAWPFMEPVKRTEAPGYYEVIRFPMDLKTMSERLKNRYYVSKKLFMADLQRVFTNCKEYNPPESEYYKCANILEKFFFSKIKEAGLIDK
Histone acetyltransferase p300 (Homo sapiens), sequence (Q09472 whole entry, the tested form may be a part): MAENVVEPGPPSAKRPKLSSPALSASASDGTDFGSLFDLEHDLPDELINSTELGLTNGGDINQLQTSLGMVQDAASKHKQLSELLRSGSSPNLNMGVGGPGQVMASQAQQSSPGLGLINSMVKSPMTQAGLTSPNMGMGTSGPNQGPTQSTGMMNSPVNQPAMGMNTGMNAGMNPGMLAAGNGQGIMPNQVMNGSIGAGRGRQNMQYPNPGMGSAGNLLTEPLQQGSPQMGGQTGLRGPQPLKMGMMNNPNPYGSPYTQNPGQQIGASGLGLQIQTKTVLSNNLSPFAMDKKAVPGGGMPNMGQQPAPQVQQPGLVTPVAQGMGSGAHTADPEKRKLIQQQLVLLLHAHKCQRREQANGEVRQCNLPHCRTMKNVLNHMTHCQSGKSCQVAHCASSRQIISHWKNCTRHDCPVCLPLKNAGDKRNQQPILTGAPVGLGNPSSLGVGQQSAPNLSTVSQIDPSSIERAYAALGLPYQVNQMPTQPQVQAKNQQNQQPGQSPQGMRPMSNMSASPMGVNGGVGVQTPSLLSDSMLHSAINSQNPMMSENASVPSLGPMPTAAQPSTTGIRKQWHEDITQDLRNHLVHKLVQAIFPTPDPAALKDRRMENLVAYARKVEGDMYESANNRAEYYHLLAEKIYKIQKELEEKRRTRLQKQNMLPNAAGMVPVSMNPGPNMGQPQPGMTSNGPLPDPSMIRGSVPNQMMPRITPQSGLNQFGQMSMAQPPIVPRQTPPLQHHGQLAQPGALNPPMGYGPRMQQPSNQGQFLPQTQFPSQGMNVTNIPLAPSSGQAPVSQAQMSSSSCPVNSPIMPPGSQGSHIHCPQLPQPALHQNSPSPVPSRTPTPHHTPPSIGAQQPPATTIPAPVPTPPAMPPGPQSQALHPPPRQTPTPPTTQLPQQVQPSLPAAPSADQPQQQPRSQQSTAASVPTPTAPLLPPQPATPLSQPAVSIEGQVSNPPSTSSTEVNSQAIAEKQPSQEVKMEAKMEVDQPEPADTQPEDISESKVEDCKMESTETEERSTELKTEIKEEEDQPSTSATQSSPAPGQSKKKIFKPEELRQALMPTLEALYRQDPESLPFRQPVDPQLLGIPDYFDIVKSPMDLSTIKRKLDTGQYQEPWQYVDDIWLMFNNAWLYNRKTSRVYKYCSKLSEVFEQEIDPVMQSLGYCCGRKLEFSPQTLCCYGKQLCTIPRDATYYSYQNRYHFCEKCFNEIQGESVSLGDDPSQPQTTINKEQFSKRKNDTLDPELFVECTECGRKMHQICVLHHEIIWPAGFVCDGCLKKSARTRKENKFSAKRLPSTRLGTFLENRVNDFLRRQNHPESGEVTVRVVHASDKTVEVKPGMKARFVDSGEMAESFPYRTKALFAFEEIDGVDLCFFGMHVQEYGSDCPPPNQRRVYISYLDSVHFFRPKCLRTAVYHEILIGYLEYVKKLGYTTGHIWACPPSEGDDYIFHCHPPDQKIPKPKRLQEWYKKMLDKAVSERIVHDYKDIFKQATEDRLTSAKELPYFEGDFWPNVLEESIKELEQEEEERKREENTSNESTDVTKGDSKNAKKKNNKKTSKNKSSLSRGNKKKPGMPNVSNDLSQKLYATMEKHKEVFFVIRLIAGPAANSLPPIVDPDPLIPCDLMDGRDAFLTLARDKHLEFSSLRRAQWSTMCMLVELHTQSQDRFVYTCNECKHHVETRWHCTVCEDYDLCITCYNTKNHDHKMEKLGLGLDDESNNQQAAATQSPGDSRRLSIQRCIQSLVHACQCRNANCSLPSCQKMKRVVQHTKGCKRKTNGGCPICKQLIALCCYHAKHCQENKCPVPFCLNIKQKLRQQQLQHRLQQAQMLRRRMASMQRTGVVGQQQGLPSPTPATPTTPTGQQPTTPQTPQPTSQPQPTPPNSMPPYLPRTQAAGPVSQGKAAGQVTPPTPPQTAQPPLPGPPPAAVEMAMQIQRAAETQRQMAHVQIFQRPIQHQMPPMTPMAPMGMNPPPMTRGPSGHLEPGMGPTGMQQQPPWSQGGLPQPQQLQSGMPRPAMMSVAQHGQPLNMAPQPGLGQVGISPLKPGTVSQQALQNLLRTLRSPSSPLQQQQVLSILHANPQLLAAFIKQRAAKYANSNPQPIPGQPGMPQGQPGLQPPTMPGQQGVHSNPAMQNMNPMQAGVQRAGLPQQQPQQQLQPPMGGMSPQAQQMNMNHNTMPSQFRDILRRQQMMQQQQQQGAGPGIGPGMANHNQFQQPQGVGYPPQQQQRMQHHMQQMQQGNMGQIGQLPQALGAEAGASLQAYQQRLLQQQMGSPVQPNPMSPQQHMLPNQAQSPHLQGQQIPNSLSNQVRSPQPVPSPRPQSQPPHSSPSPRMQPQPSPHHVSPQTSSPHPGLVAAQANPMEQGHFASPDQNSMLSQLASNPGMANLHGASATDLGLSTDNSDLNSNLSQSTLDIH

`C/C(=N/Nc1nc(-c2ccc(Cl)cc2)cs1)c1cc2ccccc2oc1=O`: the inhibition turned out to be 11% in assay [1], 86% in assay [2], 97% in assay [4] and 62% in [9]. The Activity in assay [3] is reported as 44%; in assay [6] it was 10%. The result in assay [5] and in assay [8] was Active. In assay [7], the “fold change (FC)” value turned out to be 1.5.

For `COc1cccc(-c2csc(NN=C3CCCC3)n2)c1`, the inhibition in assay [1] was determined as 11%; in assay [2], 51%; in assay [4], 62%; in assay [9] it was 31%.

In the case of `C/C(=N/Nc1nc(-c2ccc(Cl)cc2)cs1)c1ccccn1`, the inhibition worked out at 10% in assay [1], 69% in assay [2], 87% in assay [4] and 51% in assay [9]. Moreover, the outcome in assay [10], in assay [5] and in assay [11] was Active.

Consider `CC(C)=NNc1nc(-c2ccc(Br)cc2)cs1`, for which the inhibition in assay [1] worked out at 13%; in [2], 53%; in assay [4], 63%; in assay [9], 42%.

With `CC1CC/C(=N/Nc2nc(-c3ccc(Cl)cc3)cs2)C1` (stereo not given), the inhibition in [1] amounted to 0%; in assay [9], 27%. Besides, the Activity amounted to 29% in assay [3] and 11.5% in [6].

In the case of `CC(C)=NNc1nc(-c2cccc([N+](=O)[O-])c2)cs1`, the inhibition in assay [1] is 7%; in assay [2] it was 54%; in assay [4], 76%; in assay [9], 33%. Besides, the outcome in [12] was Active. For the same compound, the Activity in assay [6] was found to be 10%.

Take `CC(C)=NNc1nc(-c2cc3ccccc3oc2=O)cs1`: the inhibition was found to be 12% in [1], 46% in assay [2], 56% in assay [4] and 32% in assay [9].

For `Fc1ccc(-c2csc(NN=C3CCCC3)n2)cc1`, the inhibition in assay [1] was 12%; in [2], 62%; in [4] it was 91%; in [9], 35%. Besides, the Activity in assay [3] is listed as 44%; in assay [6] it was 10%. In addition, the result in assay [10], in assay [5], in [12], in [8] and in assay [11] was Active. Further, in [7], the “fold change (FC)” value is recorded as 1.5.

`CC1CC/C(=N/Nc2nc(-c3cc4ccccc4oc3=O)cs2)C1` (stereo not given): the inhibition in assay [1] is 13%; in [2] it was 52%; in [4], 69%; in assay [9] it was 41%. Besides, the result in assay [12] was Active.

As for `c1ccc(-c2csc(NN=C3CCCC3)n2)cc1`, the inhibition in assay [1] stood at 15%; in assay [2] it was 56%; in [4] it was 54%; in assay [9] it was 37%.

For `CC(C)=NNc1nc(-c2ccc(Cl)cc2)cs1`, the inhibition is 1% in assay [1], 45% in [2], 60% in assay [4] and 31% in assay [9].

Take `Clc1ccc(-c2csc(NN=C3CCCC3)n2)cc1`: the inhibition in assay [1] was found to be 1%; in assay [2], 47%; in assay [4] it was 61%; in [9], 34%.

For `Clc1ccc(-c2csc(N/N=C\c3c[nH]c4ccccc34)n2)cc1`, the inhibition in [1] stood at 0%; in assay [2], 79%; in [4] it was 97%; in [9], 61%. Also, the Activity in assay [3] is reported as 44%; in assay [6], 10%. Besides, the result in assay [5] and in [8] was Active. Also, in assay [7], the “fold change (FC)” value stood at 1.5.

Consider `C/C(=N/Nc1nc(-c2ccc(Cl)cc2)cs1)c1nccs1`, for which the inhibition in assay [1] came out at 10%; in [2], 55%; in assay [4] it was 67%; in assay [9] it was 46%.
